pPAFAH FP inh = inhibitors of human plasma PAF acetylhydrolase (pPAFAH); recombinant pPAFAH, FP-rhodamine probe fluorescence polarization; hit rate 1.5% among 330,000; inhibition, % at 3.39 µM; Q13093; AID 463082;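 active = inhibition above the mean inhibition across the screen plus 3 SD, cut at about 25% in these data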;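 note: inhibitors block binding of the rhodamine activity-based probe so polarization drops; 0% = enzyme with DMSO and 100% = wells lacking pPAFAH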
PAFAH1B2 inh = inhibitors of human PAFAH1B2; P68402; recombinant PAFAH1B2, FP-rhodamine activity probe, fluorescence polarization; inhibition, % at 3.39 µM; hit rate 1.2% among 340,000; AID 492953;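 active = inhibition above the mean of all tested compounds plus 3 SD, cut at about 24% in these data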;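 note: 0% = enzyme with DMSO and 100% = wells lacking PAFAH1B2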
PAFAH1B3 inh = PAFAH1B3 (human) inhibition | hit rate 0.28% among 340,000 | recombinant PAFAH1B3, FP-rhodamine probe, fluorescence polarization | Q15102 | inhibition, % at 3.39 µM;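 active = inhibition above the screen-wide average of all tested compounds plus 3 SD, cut at about 25% in these data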;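 note: 0% = enzyme with DMSO only and 100% = wells lacking PAFAH1B3 protein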
Target sequence (Q15102 whole entry, looked up): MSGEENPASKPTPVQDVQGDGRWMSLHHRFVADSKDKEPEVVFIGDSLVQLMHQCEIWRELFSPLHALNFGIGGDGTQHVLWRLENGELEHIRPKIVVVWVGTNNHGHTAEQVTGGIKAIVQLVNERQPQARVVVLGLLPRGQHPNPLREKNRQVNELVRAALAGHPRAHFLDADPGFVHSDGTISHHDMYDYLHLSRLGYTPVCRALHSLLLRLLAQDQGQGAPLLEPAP
PAFAH2 FP inh = PAFAH2 (human) inhibition; Q99487; recombinant PAFAH2, FP-rhodamine activity probe, fluorescence polarization; inhibition, % at 3.39 µM; hit rate 0.99% among 340,000; AID 492956;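 active = inhibition above the mean over all tested compounds plus 3 SD, cut at about 30% in these data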;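 note: inhibitors block probe labeling of enzyme so polarization drops; 0% = enzyme with DMSO and 100% = wells lacking PAFAH2 protein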
HTRA1 inhibitor = inhibitors of human serine peptidase HTRA1; recombinant HTRA1, FP-rhodamine activity-based probe, fluorescence polarization; inhibition, % at 5.96 µM; hit rate 0.5% among 340,000; Q92743; in the data active = inhibition above about 36%;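 note: 0% = enzyme with DMSO and 100% = wells lacking enzyme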
ABHD4 inh = ABHD4 (mouse) inhibition, primary FP screen; inhibition, % at 8.92 µM; Q8VD66; hit rate 0.54% among 370,000; purified mABHD4, FP-Rh probe fluorescence polarization;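 active = inhibition exceeding the mean over every tested compound plus 3 SD, cut at about 30% in these data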;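 note: 0% = plate median of compound wells and 100% = S159A mutant with DMSO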
Target sequence (Q8VD66 whole entry, looked up): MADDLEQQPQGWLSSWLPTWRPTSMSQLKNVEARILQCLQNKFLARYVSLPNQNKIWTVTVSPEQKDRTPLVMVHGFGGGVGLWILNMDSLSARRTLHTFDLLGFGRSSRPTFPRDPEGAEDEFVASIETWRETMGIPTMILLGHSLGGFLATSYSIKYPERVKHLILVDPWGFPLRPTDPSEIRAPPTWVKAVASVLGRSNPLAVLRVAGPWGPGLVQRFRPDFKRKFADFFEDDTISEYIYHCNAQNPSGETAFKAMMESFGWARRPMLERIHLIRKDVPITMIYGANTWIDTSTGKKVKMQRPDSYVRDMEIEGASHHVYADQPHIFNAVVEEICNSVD
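Test system: mABHD4 protein | Buffer or medium: HEPES pH 7.0 buffer, 150 mM NaCl, 0.01% Pluronic F-127 | Probe or stimulus: FP-Rh fluorescent activity-based probe, added after compound pre-incubation | Timing: Pre-incubation 45 min, probe exposure 60 min, at 25 °C | Technique: Fluorescence polarization, excitation 525 nm, emission 598 nm, BODIPY TMR filters | Repeats: Single well per compound (singlicate)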
pPAFAH confirm = confirmation of human plasma PAF acetylhydrolase (pPAFAH) inhibitors | AID 463230 | inhibition, % at 3.39 µM | hit rate 72% among 2,300 | recombinant pPAFAH, FP-Rh probe fluorescence polarization | shares compounds with pPAFAH FP inh;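 active = mean inhibition of the triplicate above the hit cutoff set for the earlier primary screen, cut at about 25% in these data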;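 note: 0% = enzyme with DMSO and 100% = wells lacking pPAFAH enzyme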
HTRA1 inh conf = HTRA1 (human) inhibition, confirmation; recombinant HTRA1, FP-rhodamine activity-based probe, fluorescence polarization; shares compounds with HTRA1 inhibitor; inhibition, % at 5.96 µM; hit rate 66% among 1,600; AID 540248;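 active = mean inhibition over three repeats above a set limit taken from the earlier primary screen, cut at about 37% in these data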;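 note: 0% = HTRA1 with DMSO and 100% = wells lacking HTRA1; inhibitors block probe binding so polarization drops and inhibition rises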
* hit, by the source's call. In the library only some 2.8% were active in any assay of this set; here they are far more common.

`c1ccc(-c2ccc(CNc3nc(-c4ccccn4)nnc3-c3ccccc3)cc2)cc1` gave ABHD4 inh 6.
O=C(N/N=C/C1CC=CCC1)c1cc2ccccc2cc1O (configuration not stated) was read as pPAFAH FP inh 44*, PAFAH1B2 inh 0, PAFAH1B3 inh 15, PAFAH2 FP inh 9, HTRA1 inhibitor 40*, ABHD4 inh 19, pPAFAH confirm 17 and HTRA1 inh conf 28.
For CCOC(=O)c1cnc2ccc(C)cc2c1Sc1ccccc1 the results were pPAFAH FP inh 13, PAFAH1B2 inh 2, PAFAH1B3 inh -4, PAFAH2 FP inh 8, HTRA1 inhibitor -15 and ABHD4 inh -6.
`COC(=O)c1cc(-c2cc3ccccc3o2)c(=O)n2c1CCC2` gave ABHD4 inh 0.
Cc1cc(NC(=O)COC(=O)CNS(=O)(=O)c2ccc(C)c(C)c2)no1 was read as pPAFAH FP inh 7, PAFAH1B2 inh 6, PAFAH1B3 inh 11, PAFAH2 FP inh 5, HTRA1 inhibitor -5 and ABHD4 inh 3.
For O=C1C(=O)N(Cc2ccc(-c3ccccc3)cc2)c2ccc(OC(F)(F)F)cc21 the results were ABHD4 inh 3.
COc1ccc(S[C@]2(C(=O)N3CCN(c4ncccn4)CC3)CC(=O)N(C(=O)C3CC3)[C@@H]2c2ccc(OC)cc2)cc1 was read as ABHD4 inh 1.
Screening O=C(N/N=C/c1ccc(-c2ccc(S(=O)(=O)Nc3ncccn3)cc2)o1)c1cc2ccccc2cc1O returned pPAFAH FP inh 78*, PAFAH1B2 inh 25*, PAFAH1B3 inh 35*, PAFAH2 FP inh 34*, HTRA1 inhibitor 57*, ABHD4 inh 1, pPAFAH confirm 76* and HTRA1 inh conf 66*.
Screening CN1CCN(c2ccc3c(c2)Oc2ccccc2CN(Cc2cn(Cc4ccc(C(F)(F)F)cc4)nn2)S3(=O)=O)CC1 returned ABHD4 inh 0.
Cc1nn(-c2ccccc2)c(C)c1/C=N/NC(=O)c1[nH][nH]c(=O)c1C was read as ABHD4 inh 2.
Screening Cc1occc1C(=O)N/N=C/c1c(O)ccc2ccccc12 returned pPAFAH FP inh 13, PAFAH1B2 inh 9, PAFAH1B3 inh 24, PAFAH2 FP inh 18, HTRA1 inhibitor 27 and ABHD4 inh 12.
COc1ccc2c(c1)CNC2CS(=O)(=O)NC1CCCC1 (configuration not stated) was read as ABHD4 inh 3.
Screening C/C(=N\NC(=O)c1cc2ccccc2cc1O)c1ccc(C)o1 returned pPAFAH FP inh 41*, PAFAH1B2 inh 10, PAFAH1B3 inh 4, PAFAH2 FP inh 4, HTRA1 inhibitor 47*, ABHD4 inh 28, pPAFAH confirm 5 and HTRA1 inh conf 23.
`COc1cc(C(=S)N2CCN(c3ccccc3Cl)CC2)cc(O)c1O` gave pPAFAH FP inh 42*, PAFAH1B2 inh -4, PAFAH1B3 inh 1, PAFAH2 FP inh 8, HTRA1 inhibitor 51*, ABHD4 inh 24, pPAFAH confirm 64* and HTRA1 inh conf 84*.
For Cn1cccc1/C=N/NC(=O)c1cc2ccccc2cc1O the results were pPAFAH FP inh 51*, PAFAH1B2 inh 12, PAFAH1B3 inh 21, PAFAH2 FP inh 5, HTRA1 inhibitor 40*, ABHD4 inh 13, pPAFAH confirm 9 and HTRA1 inh conf 29.
Screening CCCCNc1c2c3c(cccc3n(C)c1=O)C(=O)c1ccccc1-2 returned pPAFAH FP inh 43*, PAFAH1B2 inh 53*, PAFAH1B3 inh 63*, PAFAH2 FP inh 75*, HTRA1 inhibitor 68*, pPAFAH confirm 48* and HTRA1 inh conf 70*.
For Cc1ccc(S(=O)(=O)NCC(=O)N2CCN(c3ccccn3)CC2)s1 the results were ABHD4 inh 3.
`Cc1ccccc1N=Nc1ccc(O)c2ncccc12` gave pPAFAH FP inh 41*, PAFAH1B2 inh 3, PAFAH1B3 inh 9, PAFAH2 FP inh 1, HTRA1 inhibitor 37*, ABHD4 inh 14, pPAFAH confirm 36* and HTRA1 inh conf 65*.
O=S(=O)(O)c1cccc2c(N=Nc3ccc(O)c4ncccc34)cccc12 was read as pPAFAH FP inh 92*, PAFAH1B2 inh 41*, PAFAH1B3 inh 64*, PAFAH2 FP inh 66*, HTRA1 inhibitor 71*, pPAFAH confirm 91* and HTRA1 inh conf 75*.
Screening O=C(C1=C(O)C(=O)N(c2nc3ccc(Cl)cc3s2)C1c1ccco1)c1ccco1 (configuration not stated) returned pPAFAH FP inh 49*, PAFAH1B2 inh 7, PAFAH1B3 inh 12, PAFAH2 FP inh 28, HTRA1 inhibitor 39*, ABHD4 inh 28, pPAFAH confirm 38* and HTRA1 inh conf -54.
Screening O=C(CSc1nnc(CNC(=O)c2c(F)cccc2F)o1)NCCc1ccccc1 returned pPAFAH FP inh 10, PAFAH1B2 inh -1, PAFAH1B3 inh 2, PAFAH2 FP inh 3, HTRA1 inhibitor 4 and ABHD4 inh 2.
